Data: ChEMBL document CHEMBL1149585, “Toward the development of chemoprevention agents. Part 1: Design, synthesis, and anti-inflammatory activities of a new class of 2,5-disubstituted-dioxacycloalkanes” (Bioorg Med Chem, 2007)

How the values were obtained:
Mus musculus [1] = assay: Inhibition of xylene-induced ear edema in Kunming mouse at 20 mg/kg, po after 2 hrs relative to control; format: functional
Summary of the method: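 Male Kunming mice (groups of 12; n = 11 per table footnote) were dosed orally as a suspension in 0.5% CMC, with CMC vehicle and positive control groups. After 30 min, 0.03 ml xylene went on both surfaces of the right ear, with the left ear as control. Mice were killed 2 h later. 7 mm ear punches were weighed, and edema was taken as right minus left weight. Groups were compared by one-way ANOVA, p < 0.05.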

Mus musculus [2] = assay: Toxicity in mouse assessed as tail bleeding time at 200 mg/kg, po after 60 mins; format: organism-based; design: dose 200 mg/kg, route oral; conditions: in vivo, 1 h
Summary of the method: (§1)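 Male mice (18–22 g) were dosed orally, and bleeding time was recorded before dosing and at each post-dose time. Each mouse was held in a tube with its tail protruding, and a 2 mm tail cut was made. Blood was wiped away with tissue every 30 s until bleeding ceased, and the time was recorded. The comparison group received NS.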

Mus musculus [3] = assay: Toxicity in mouse assessed as tail bleeding time at 200 mg/kg, po after 90 mins; format: organism-based; design: dose 200 mg/kg, route oral; conditions: in vivo, 1.5 h; summary of the method: as §1
Mus musculus [4] = assay: Toxicity in mouse assessed as tail bleeding time at 200 mg/kg, po after 45 mins; format: organism-based; design: dose 200 mg/kg, route oral; conditions: in vivo, 0.75 h; summary of the method: as §1
Mus musculus [5] = assay: Toxicity in mouse assessed as tail bleeding time at 200 mg/kg, po after 30 mins; format: organism-based; design: dose 200 mg/kg, route oral; conditions: in vivo, 0.5 h; summary of the method: as §1

Row | SMILES | inhibition in vivo at 20 mg/kg (Mus musculus [1]) [%] | Activity (Mus musculus [2]) [s] | Activity (Mus musculus [3]) [s] | Activity (Mus musculus [4]) [s] | Activity (Mus musculus [5]) [s]
1 | O=C(Cc1ccccc1)N[C@H]1CCO[C@H](c2ccc(Cl)cc2)OC1 | 23.7 | – | – | – | –
2 | C[C@@H]1O[C@@H](c2ccc([N+](=O)[O-])cc2)OC[C@H]1NC(=O)Cc1ccccc1 | 55.8 | 117.9 | 117.2 | 118.5 | 117.8
3 | O=C(N[C@H]1CO[C@@H](c2cccc([N+](=O)[O-])c2)OC1)c1ccccc1 | 42.9 | 119.1 | 120.2 | 118.2 | 119.3
4 | O=C(Cc1ccccc1)N[C@H]1CCO[C@H](c2ccc([N+](=O)[O-])cc2)OC1 | 18.9 | – | – | – | –
5 | O=C(N[C@H]1CCO[C@@H](c2cccc([N+](=O)[O-])c2)OC1)c1ccccc1 | 21.8 | – | – | – | –
6 | Cc1ccc([C@H]2OC[C@@H](NC(=O)c3ccccc3)[C@H](C)O2)cc1 | 46.1 | 119.8 | 118.7 | 121 | 120.9
7 | O=C(N[C@H]1CCO[C@H](c2ccc(Cl)cc2)OC1)c1ccccc1 | 29.5 | – | – | – | –
8 | O=C(Cc1ccccc1)N[C@H]1CCO[C@@H](c2ccc([N+](=O)[O-])cc2)OC1 | 19.6 | – | – | – | –
9 | C[C@@H]1O[C@H](c2ccc([N+](=O)[O-])cc2)OC[C@H]1NC(=O)Cc1ccccc1 | 55.1 | 117.9 | 117.2 | 118.5 | 117.8
10 | O=C(Cc1ccccc1)N[C@H]1CCCO[C@@H](c2cccc([N+](=O)[O-])c2)OC1 | 19.9 | – | – | – | –
11 | C[C@@H]1O[C@@H](c2ccccc2)OC[C@H]1NC(=O)Cc1ccccc1 | 40 | 118.6 | 117.9 | 119 | 118.5
12 | C[C@@H]1O[C@@H](c2cccc([N+](=O)[O-])c2)OC[C@H]1NC(=O)c1ccccc1 | 42 | 117.4 | 118.3 | 119.2 | 118.9
13 | O=C(Cc1ccccc1)N[C@H]1CO[C@@H](c2ccc([N+](=O)[O-])cc2)OC1 | 43.3 | 117.6 | 117.7 | 120.2 | 120.7
14 | C[C@@H]1O[C@@H](/C=C/c2ccccc2)OC[C@H]1NC(=O)Cc1ccccc1 | 32.1 | – | – | – | –
15 | C[C@@H]1O[C@H](c2cccc([N+](=O)[O-])c2)OC[C@H]1NC(=O)Cc1ccccc1 | 46.5 | 118.5 | 118.6 | 118.7 | 120.1
16 | O=C(N[C@H]1CO[C@@H](c2ccc([N+](=O)[O-])cc2)OC1)c1ccccc1 | 44.2 | 120.6 | 119.4 | 118.7 | 119.4
17 | C[C@@H]1O[C@H](c2cccc([N+](=O)[O-])c2)OC[C@H]1NC(=O)c1ccccc1 | – | 119.5 | 118.2 | 118.2 | 118.9
18 | O=C(N[C@H]1CO[C@H](c2ccc([N+](=O)[O-])cc2)OC1)c1ccccc1 | 48.7 | 118.6 | 118.9 | 117.7 | 119.5
19 | O=C(Cc1ccccc1)N[C@H]1CO[C@@H](c2ccccc2)OC1 | 38.5 | 117.8 | 118.9 | 119.3 | 118.5
20 | O=C(Cc1ccccc1)N[C@H]1CO[C@H](c2ccc([N+](=O)[O-])cc2)OC1 | 44.6 | 117.6 | 117.7 | 120.2 | 120.7
21 | O=C(N[C@H]1CCO[C@H](c2ccc([N+](=O)[O-])cc2)OC1)c1ccccc1 | 19.2 | – | – | – | –
22 | O=C(Cc1ccccc1)N[C@H]1CCCO[C@@H](c2ccc(Cl)cc2)OC1 | 23.7 | – | – | – | –
23 | O=C(Cc1ccccc1)N[C@H]1CO[C@H](c2ccc(Cl)cc2)OC1 | 42 | 119.5 | 118.4 | 119.2 | 117.9
24 | C[C@@H]1O[C@@H](c2cccc([N+](=O)[O-])c2)OC[C@H]1NC(=O)Cc1ccccc1 | 47.1 | 118.5 | 118.6 | 118.7 | 120.1
25 | C[C@@H]1O[C@@H](c2ccc(Cl)cc2)OC[C@H]1NC(=O)c1ccccc1 | 56.4 | 118.5 | 118.7 | 118.9 | 118.3

Row | SMILES | inhibition in vivo at 20 mg/kg (Mus musculus [1]) [%] | Activity (Mus musculus [2]) [s] | Activity (Mus musculus [3]) [s] | Activity (Mus musculus [4]) [s] | Activity (Mus musculus [5]) [s]
26 | O=C(N[C@H]1CCO[C@H](c2cccc([N+](=O)[O-])c2)OC1)c1ccccc1 | 20.8 | – | – | – | –
27 | O=C(N[C@H]1CCO[C@@H](c2ccc([N+](=O)[O-])cc2)OC1)c1ccccc1 | 20.2 | – | – | – | –
28 | O=C(Cc1ccccc1)N[C@H]1CCO[C@@H](c2cccc([N+](=O)[O-])c2)OC1 | 21.2 | – | – | – | –
29 | O=C(Cc1ccccc1)N[C@H]1CCO[C@@H](c2ccc(Cl)cc2)OC1 | 24.4 | – | – | – | –
30 | C[C@@H]1O[C@@H](c2ccccc2)OC[C@H]1NC(=O)c1ccccc1 | 43.9 | – | – | – | –
31 | C[C@@H]1O[C@H](c2ccc([N+](=O)[O-])cc2)OC[C@H]1NC(=O)c1ccccc1 | 55.4 | 118.8 | 119 | 118.1 | 117.8
32 | Cc1ccc([C@H]2OC[C@@H](NC(=O)Cc3ccccc3)CO2)cc1 | 36.5 | 118.4 | 119.2 | 118.6 | 117.2
33 | Cc1ccc([C@@H]2OC[C@@H](NC(=O)c3ccccc3)[C@H](C)O2)cc1 | 44.9 | 118.9 | 117.7 | 118.5 | 120.4
34 | O=C(N[C@H]1CCO[C@@H](c2ccc(Cl)cc2)OC1)c1ccccc1 | 28.2 | – | – | – | –
35 | Cc1ccc([C@H]2OC[C@@H](NC(=O)Cc3ccccc3)[C@H](C)O2)cc1 | 41 | 119 | 118.5 | 118.6 | 117.9
36 | O=C(Cc1ccccc1)N[C@H]1CCCO[C@H](c2ccc([N+](=O)[O-])cc2)OC1 | 19.9 | – | – | – | –
37 | O=C(N[C@H]1CO[C@@H](c2ccc(Cl)cc2)OC1)c1ccccc1 | 28.5 | 120.9 | 119.4 | 118.9 | 118
38 | O=C(Cc1ccccc1)N[C@H]1CO[C@H](c2cccc([N+](=O)[O-])c2)OC1 | 42.6 | 119.2 | 118.6 | 118.5 | 117.7
39 | O=C(Cc1ccccc1)N[C@H]1CO[C@@H](/C=C/c2ccccc2)OC1 | 27.2 | – | – | – | –
40 | O=C(N[C@H]1CO[C@H](c2cccc([N+](=O)[O-])c2)OC1)c1ccccc1 | 45.2 | 118.4 | 118.7 | 118 | 118.8
41 | C[C@@H]1O[C@H](c2ccc(Cl)cc2)OC[C@H]1NC(=O)c1ccccc1 | 47.1 | 118.7 | 118.6 | 118.6 | 119.6
42 | O=C(Cc1ccccc1)N[C@H]1CO[C@@H](c2ccc(Cl)cc2)OC1 | 43.6 | 119.5 | 118.4 | 119.2 | 117.9
43 | C[C@H]1O[C@@H](c2ccc(Cl)cc2)OC[C@H]1NC(=O)Cc1ccccc1 | 46.4 | 118.6 | 119 | 119.6 | 118.4
44 | O=C(N[C@H]1CO[C@H](c2ccc(Cl)cc2)OC1)c1ccccc1 | 47.4 | 118.7 | 119.6 | 118.9 | 119
45 | C[C@@H]1O[C@H](/C=C/c2ccccc2)OC[C@H]1NC(=O)Cc1ccccc1 | 33.3 | – | – | – | –
46 | O=C(Cc1ccccc1)N[C@H]1CCCO[C@@H](c2ccc([N+](=O)[O-])cc2)OC1 | 20.8 | – | – | – | –
47 | O=C(Cc1ccccc1)N[C@H]1CCCO[C@H](c2cccc([N+](=O)[O-])c2)OC1 | 19.2 | – | – | – | –
48 | O=C(Cc1ccccc1)N[C@H]1CCCO[C@H](c2ccc(Cl)cc2)OC1 | 23.1 | – | – | – | –
49 | O=C(Cc1ccccc1)N[C@H]1CO[C@H](/C=C/c2ccccc2)OC1 | 29.5 | – | – | – | –
50 | O=C(Cc1ccccc1)N[C@H]1CCO[C@H](c2cccc([N+](=O)[O-])c2)OC1 | 20.1 | – | – | – | –
